From ChEMBL document CHEMBL1208681, “Synthesis and antitumor activities of novel 1,4-disubstituted phthalazine derivatives” (Eur J Med Chem, 2010)

Columns and labels:
MDA-MB-231 [1] = assay: Cytotoxicity against human MDA-MB-231 cells after 72 hrs by MTT assay; assay type: functional, cell-based; details: MDA-MB-231, 72 h
How it was run: (§1)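 Cells grown in MEM with 10% FBS. About 4 × 10^3 cells per well were seeded and held 24 h at 37 °C in 5% CO2. Compounds were added at the indicated final concentrations for 72 h. MTT was added to 5 µg/mL final for 4 h at 37 °C. Formazan was dissolved in DMSO and read at 492 nm against 630 nm reference. Each line was tested twice; IC50 is the mean of two determinations.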

HT-29 [2] = assay: Cytotoxicity against human HT-29 cells after 72 hrs by MTT assay; assay type: functional, cell-based; how it was run: as §1
A549 [3] = assay: Cytotoxicity against human A549 cells after 72 hrs by MTT assay; assay type: functional, cell-based; how it was run: as §1
HT-29 [4] = assay: Ratio of IC50 for compound to IC50 for PTK-787 for human HT-29 cells; assay type: functional
MDA-MB-231 [5] = assay: Ratio of IC50 for compound to IC50 for PTK-787 for human MDA-MB-231 cells; assay type: functional
A549 [6] = assay: Ratio of IC50 for compound to IC50 for PTK-787 for human A549 cells; assay type: functional
[7] = Homo sapiens, HT-29, 72 h, read-out: IC50
[8] = Homo sapiens, A549, 72 h, read-out: IC50

| Compound | IC50 (MDA-MB-231 [1]) [µM] | IC50 (HT-29 [2]; [7]) [µM] | IC50 (A549 [3]; [8]) [µM] | Ratio IC50 (HT-29 [4]) | Ratio IC50 (MDA-MB-231 [5]) | Ratio IC50 (A549 [6]) | IC50 (A549 [3]; a549) | IC50 (HT-29 [2]; ht-29) |
| --- | --- | --- | --- | --- | --- | --- | --- | --- |
| O=C(CN1CCN(c2nnc(Cc3ccccc3)c3ccccc23)CC1)Nc1ccc(F)c(C(F)(F)F)c1 | 0.76 | 4.59 | 2.48 |  |  |  |  |  |
| Cc1cccc(Cl)c1NC(=O)CN1CCN(c2nnc(Cc3ccncc3)c3ccccc23)CC1 | 2.67 | 22.6 | 7.19 |  |  |  |  |  |
| O=C(CN1CCN(c2nnc(Cc3ccncc3)c3ccccc23)CC1)Nc1ccc(F)c(F)c1 | 0.00084 | 2.32 | 3.79 | 10.8 | 69000 | 5.6 |  |  |
| O=C(CN1CCN(c2nnc(Cc3ccccc3)c3ccccc23)CC1)Nc1ccc(Br)cc1 | 12.4 | 60.2 | 2 |  |  |  |  |  |
| Cc1ccc(F)cc1NC(=O)CN1CCN(c2nnc(Cc3ccncc3)c3ccccc23)CC1 | 0.0064 | 0.47 | 38.9 |  |  |  |  |  |
| O=C(CN1CCN(c2nnc(Cc3ccncc3)c3ccccc23)CC1)Nc1cccc(Br)c1 | 0.0017 | 1.35 | 1.53 |  |  |  |  |  |
| O=C(CN1CCN(c2nnc(Cc3ccncc3)c3ccccc23)CC1)Nc1ccc(F)c(Cl)c1 | 0.004 | 0.88 | 12.3 |  |  |  |  |  |
| O=C(CN1CCN(c2nnc(Cc3ccncc3)c3ccccc23)CC1)Nc1ccc(Br)cc1 | 0.019 | 1.99 | 2.71 |  |  |  |  |  |
| O=C(CN1CCN(c2nnc(Cc3ccncc3)c3ccccc23)CC1)Nc1cc(C(F)(F)F)ccc1Cl | 0.0037 | 4.81 | 1.85 |  |  |  |  |  |
| Cc1ccccc1NC(=O)CN1CCN(c2nnc(Cc3ccncc3)c3ccccc23)CC1 | 0.2 | 15 | 43.1 |  |  |  |  |  |
| O=C(CN1CCN(c2nnc(Cc3ccncc3)c3ccccc23)CC1)Nc1ccc(F)c(C(F)(F)F)c1 | 0.0019 | 1.11 | 16 |  |  |  |  |  |
| O=C(CN1CCN(c2nnc(Cc3ccccc3)c3ccccc23)CC1)Nc1c(F)cccc1F | 5.49 | 19.7 | 84.5 |  |  |  |  |  |
| COc1ccc(NC(=O)CN2CCN(c3nnc(Cc4ccccc4)c4ccccc34)CC2)cc1OC | 32.2 | 145 |  |  |  |  | Not Active |  |
| O=C(CN1CCN(c2nnc(Cc3ccccc3)c3ccccc23)CC1)Nc1cccc(Br)c1 | 3.88 | 13.4 |  |  |  |  | Not Active |  |
| O=C(CN1CCN(c2nnc(Cc3ccccc3)c3ccccc23)CC1)Nc1ccc(F)c(Cl)c1 | 7.36 | 13.3 |  |  |  |  | Not Active |  |
| Cc1ccccc1NC(=O)CN1CCN(c2nnc(Cc3ccccc3)c3ccccc23)CC1 | 17.3 | 113 |  |  |  |  | Not Active |  |
| O=C(CN1CCN(c2nnc(Cc3ccncc3)c3ccccc23)CC1)Nc1c(F)cccc1F | 1.9 | 28.7 | 54.4 |  |  |  |  |  |
| O=C(CN1CCN(c2nnc(Cc3ccccc3)c3ccccc23)CC1)Nc1cccc(F)c1 | 3.73 | 95 | 130 |  |  |  |  |  |
| COc1ccc(NC(=O)CN2CCN(c3nnc(Cc4ccncc4)c4ccccc34)CC2)cc1OC | 0.1 | 40.1 | 26.5 |  |  |  |  |  |
| Clc1ccc(Nc2nnc(Cc3ccncc3)c3ccccc23)cc1 [VATALANIB] | 57.7 | 22.1 | 21.2 |  |  |  |  |  |
| Cc1ccc(NC(=O)CN2CCN(c3nnc(Cc4ccncc4)c4ccccc34)CC2)c(C)c1 | 0.24 | 1.93 | 45 |  |  |  |  |  |
| Cc1ccc(F)cc1NC(=O)CN1CCN(c2nnc(Cc3ccccc3)c3ccccc23)CC1 | 19.2 | 170 |  |  |  |  | Not Active |  |
| O=C(CN1CCN(c2nnc(Cc3ccccc3)c3ccccc23)CC1)Nc1cc(C(F)(F)F)ccc1Cl | 19.5 | 66.8 | 89 |  |  |  |  |  |
| O=C(CN1CCN(c2nnc(Cc3ccncc3)c3ccccc23)CC1)Nc1cccc(F)c1 | 0.0044 | 6.13 | 4.6 |  |  |  |  |  |
| Cc1cccc(Cl)c1NC(=O)CN1CCN(c2nnc(Cc3ccccc3)c3ccccc23)CC1 | 3.92 | 53.6 | 7.42 |  |  |  |  |  |
| Cc1ccc(NC(=O)CN2CCN(c3nnc(Cc4ccccc4)c4ccccc34)CC2)c(C)c1 | 180 |  |  |  |  |  | Not Active | Not Active |
| O=C(CN1CCN(c2nnc(Cc3ccccc3)c3ccccc23)CC1)Nc1ccc(F)c(F)c1 | 2.75 | 9.51 | 10.1 |  |  |  |  |  |
